Source: ChEMBL document CHEMBL4616673 (J Med Chem, 2020)
Converted amounts (≈) assume the structure as drawn. “And” between values parts separate entries of the source, which are not always exact repeats. Equal entries are not always repeated.

How the values were obtained:
[1] = tested on: Raji; experiment: Induction of mitochondrial membrane potential loss in human Raji cells measured after 48 hrs by TMRM staining based fluorescence assay; type: functional, cell-based
Outline: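 Raji cells treated 48 h (CCCP as positive control), washed in PBS. Incubated with TMRM at 100 nM final for 15 min at 37 °C, fluorescence read at ex 510/em 580 nm. Mean ± SD.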

[2] = Solubility of the compound in PBS; type: physicochemical
[3] = tested on: A-375; experiment: Antiproliferative activity against human A375 cells assessed as reduction in cell viability measured after 48 hrs by MTT assay; type: functional, cell-based; details: Homo sapiens, A-375, 48 h
[4] = tested on: HCT-116; experiment: Antiproliferative activity against human HCT116 cells assessed as reduction in cell viability measured after 48 hrs by MTT assay; type: functional, cell-based; details: Homo sapiens, HCT-116, 48 h
[5] = tested on: Raji; experiment: Antiproliferative activity against human Raji cells assessed as reduction in cell viability measured after 48 hrs by MTT assay; type: functional, cell-based; details: Homo sapiens, Raji, 48 h
[6] = tested on: Raji; experiment: Induction of apoptosis in human Raji cells assessed as live cells at 0.031 uM measured after 48 hrs by Annexin V-FITC staining based flow cytometry (reference value: 98.09 %); type: functional
[7] = tested on: Raji; experiment: Induction of apoptosis in human Raji cells assessed as late apoptotic cells at 0.063 uM measured after 48 hrs by Annexin V-FITC staining based flow cytometry (reference value: 0.7 %); type: functional
[8] = tested on: Raji; experiment: Induction of apoptosis in human Raji cells assessed as necrotic cells at 0.063 uM measured after 48 hrs by Annexin V-FITC staining based flow cytometry (reference value: 0.21 %); type: functional
[9] = tested on: Raji; experiment: Induction of apoptosis in human Raji cells assessed as live cells at 0.125 uM measured after 48 hrs by Annexin V-FITC staining based flow cytometry (reference value: 98.09 %); type: functional
[10] = tested on: Raji; experiment: Induction of apoptosis in human Raji cells assessed as early apoptotic cells at 0.125 uM measured after 48 hrs by Annexin V-FITC staining based flow cytometry (reference value: 1 %); type: functional
[11] = tested on: Raji; experiment: Induction of apoptosis in human Raji cells assessed as late apoptotic cells at 0.125 uM measured after 48 hrs by Annexin V-FITC staining based flow cytometry (reference value: 0.7 %); type: functional
[12] = Half life in rat liver microsomes at 1 uM in presence of NADPH by LC-MS analysis; type: ADME, Microsome
Outline: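 Compound at 1 μM with 0.5 mg/mL human, rat or mouse liver microsomes and 1 mM NADPH. Stopped with acetonitrile at 0, 5, 15, 30, 45, 60 and 90 min, centrifuged. Supernatant analysed by LC-MS/MS.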

[13] = Toxicity in NOD-SCID nude mouse xenografted with human Raji cells assessed as effect on body weight at 40 to 80 mg/kg/day, po administered 6 days a week for 3 weeks and measured every 3 days during compound dosing; type: organism-based; details: in vivo
Outline: (§1)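 Mice, 6-7 weeks old, injected s.c. with 1×10^7 Raji cells in serum-free medium plus basement membrane matrix. At 100–200 mm3 tumours, randomised (n=6). Oral dosing 6 days/week for 3 weeks: 30 mg/kg/d free compound suspended in 5% NMP/95% PEG400, or 40 or 80 mg/kg/d nanocrystal. Body weight and tumour volume measured every 3 days.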

[14] = Toxicity in NOD-SCID nude mouse xenografted with human Raji cells assessed as death at 30 mg/kg/day, po administered 6 days a week for 3 weeks; type: organism-based; details: in vivo; outline: as §1
[15] = Acute toxicity in po dosed BALB/c mouse assessed as maximum tolerated dose; type: organism-based; details: in vivo
Outline: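 Acute oral dose-escalation in female and male BALB/c mice, 6-8 weeks old, dosed within 24 h. MTD is the highest dose without obvious side effects: body weight loss, diarrhea, anorexia, skin ulcer or toxic death.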

[16] = Acute toxicity in BALB/c mouse assessed as effect on blood ALT level at 400 mg/kg, po measured on day 14; type: organism-based; details: in vivo
Outline: (§2)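 BALB/c mice, female and male, 6-8 weeks old, given oral doses within 24 h, up to 400 mg/kg (free compound) or 800 mg/kg (nanocrystal formulation). Watched for body weight loss, diarrhea, anorexia, skin ulcer and toxic death. Serum biochemistry panel was run at the end of treatment.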

[17] = Acute toxicity in BALB/c mouse assessed as effect on blood TP level at 400 mg/kg, po measured on day 14; type: organism-based; details: in vivo; outline: as §2
[18] = Acute toxicity in BALB/c mouse assessed as effect on blood ALP level at 400 mg/kg, po measured on day 14; type: organism-based; details: in vivo; outline: as §2
[19] = Acute toxicity in BALB/c mouse assessed as effect on blood TG level at 400 mg/kg, po measured on day 14; type: organism-based; details: in vivo; outline: as §2
[20] = Acute toxicity in BALB/c mouse assessed as effect on blood HDL level at 400 mg/kg, po measured on day 14; type: organism-based; details: in vivo; outline: as §2
[21] = Acute toxicity in BALB/c mouse assessed as effect on blood AST level at 800 mg/kg, po measured on day 14; type: organism-based; details: in vivo; outline: as §2
[22] = Acute toxicity in BALB/c mouse assessed as effect on blood TP level at 800 mg/kg, po measured on day 14; type: organism-based; details: in vivo; outline: as §2
[23] = Acute toxicity in BALB/c mouse assessed as effect on blood GLU level at 800 mg/kg, po measured on day 14; type: organism-based; details: in vivo; outline: as §2
[24] = Acute toxicity in BALB/c mouse assessed as effect on blood CREA level at 800 mg/kg, po measured on day 14; type: organism-based; details: in vivo; outline: as §2
[25] = Acute toxicity in BALB/c mouse assessed as effect on blood UA level at 800 mg/kg, po measured on day 14; type: organism-based; details: in vivo; outline: as §2
[26] = Acute toxicity in BALB/c mouse assessed as effect on blood CHO1 level at 800 mg/kg, po measured on day 14; type: organism-based; details: in vivo; outline: as §2
[27] = Acute toxicity in BALB/c mouse assessed as effect on blood CK level at 800 mg/kg, po measured on day 14; type: organism-based; details: in vivo; outline: as §2
[28] = Acute toxicity in BALB/c mouse assessed as effect on blood HDL level at 800 mg/kg, po measured on day 14; type: organism-based; details: in vivo; outline: as §2
[29] = Acute toxicity in BALB/c mouse assessed as effect on kidney at 400 mg/kg, po measured on day 14 by H and E staining based light microscopic analysis; type: organism-based; details: in vivo
Outline: (§3)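 Female and male BALB/c mice, 6-8 weeks old, dosed orally within 24 h at up to 400 mg/kg (free compound) or 800 mg/kg (nanocrystal). At the end of treatment, heart, liver, spleen, lung and kidney were sectioned, stained with H&E and imaged by light microscopy.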

[30] = Acute toxicity in BALB/c mouse assessed as effect on heart at 800 mg/kg, po measured on day 14 by H and E staining based light microscopic analysis; type: organism-based; details: in vivo; outline: as §3
[31] = Acute toxicity in BALB/c mouse assessed as effect on spleen at 800 mg/kg, po measured on day 14 by H and E staining based light microscopic analysis; type: organism-based; details: in vivo; outline: as §3
[32] = Acute toxicity in BALB/c mouse assessed as effect on lung at 800 mg/kg, po measured on day 14 by H and E staining based light microscopic analysis; type: organism-based; details: in vivo; outline: as §3

## O=C1c2ccccc2C(=O)c2c1nnn2-c1cc(F)c(-c2ccccc2F)c(F)c1
[1]
  Activity: Dose-dependent effect
[2]
  solubility: 33.8 µg/mL (≈ 83.4 µM)
[3]
  IC50: 20 nM
[4]
  IC50: 290 nM
[5]
  IC50: 160 nM
[6]
  Activity: 93.14%
[7]
  Activity: 4.26%
[8]
  Activity: 0.34%
[9]
  Activity: 89.46%
[10]
  Activity: 4.1%
[11]
  Activity: 6.04%
[12]
  t1/2: 19.8 min and 54 min
[13]
  Activity: Non-Toxic
[14]
  Activity: Non-Toxic
[15]; BALB/c, read-out: MTD
  MTD: 400 mg/kg
[15]
  MTD: 800 mg/kg
[16]
  Activity: Non-Toxic
[17]
  Activity: Non-Toxic
[18]
  Activity: Non-Toxic
[19]
  Activity: Non-Toxic
[20]
  Activity: Non-Toxic
[21]
  Activity: Non-Toxic
[22]
  Activity: Non-Toxic
[23]
  Activity: Non-Toxic
[24]
  Activity: Non-Toxic
[25]
  Activity: Non-Toxic
[26]
  Activity: Non-Toxic
[27]
  Activity: Non-Toxic
[28]
  Activity: Non-Toxic
[29]
  Activity: Non-Toxic
[30]
  Activity: Non-Toxic
[31]
  Activity: Non-Toxic
[32]
  Activity: Non-Toxic
